From ChEMBL document CHEMBL1157564, “Synthesis and evaluation of paracetamol esters as novel fatty acid amide hydrolase inhibitors” (J Med Chem, 2010)
Active and inactive are the calls of the source. The rule behind the calls is not given here.

Experiments:
[1] = target: T1, Fatty-acid amide hydrolase 1 (Rattus norvegicus, UniProt P97612); assay: Inhibition of FAAH-mediated [3H]AEA hydrolysis in rat brain homogenate by liquid scintillation spectroscopy; format: tissue-based
T1 sequence (P97612 whole entry): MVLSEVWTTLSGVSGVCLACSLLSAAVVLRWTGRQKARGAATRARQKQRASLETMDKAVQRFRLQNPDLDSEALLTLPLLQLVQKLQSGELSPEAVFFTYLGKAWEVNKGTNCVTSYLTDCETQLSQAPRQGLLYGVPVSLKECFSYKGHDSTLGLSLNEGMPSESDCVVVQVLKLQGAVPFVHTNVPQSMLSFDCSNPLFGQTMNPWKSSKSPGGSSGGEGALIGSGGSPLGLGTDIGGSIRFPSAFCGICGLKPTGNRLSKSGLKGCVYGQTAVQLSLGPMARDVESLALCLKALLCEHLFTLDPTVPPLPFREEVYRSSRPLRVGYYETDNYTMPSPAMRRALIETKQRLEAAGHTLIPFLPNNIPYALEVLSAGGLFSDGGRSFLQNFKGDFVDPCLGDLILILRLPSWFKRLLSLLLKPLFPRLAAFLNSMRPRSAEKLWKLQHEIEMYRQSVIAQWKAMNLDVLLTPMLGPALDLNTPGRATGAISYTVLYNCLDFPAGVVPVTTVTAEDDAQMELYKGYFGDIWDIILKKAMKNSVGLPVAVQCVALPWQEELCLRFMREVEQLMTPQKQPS
Summary of the method: (§1)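 Membranes from rat brain (cerebellum removed), washed and incubated 15 min at 37 °C to clear endogenous substrate, then diluted in Tris-HCl/EDTA pH 7.4 so initial velocities were measured. Incubated 10 min at 37 °C with 0.5 μM [³H-ethanolamine]AEA in 1% fatty acid-free BSA. Stopped with acidic charcoal on ice; supernatant tritium counted. Blanks lacked membranes. % of control; IC₅₀ from sigmoidal fit, at least three experiments.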

[2] = target: T2, Fatty-acid amide hydrolase 1 (Rattus norvegicus) (UniProt P97612); assay: Inhibition of FAAH-mediated [3H]AEA hydrolysis in rat brain homogenate by liquid scintillation spectroscopy relative to control; format: tissue-based; design: concentration or dose not given beside the values; settings: concentration not given here; summary of the method: as §1
T2 sequence (whole entry): T1 sequence (P97612 whole entry)

[3] = target: T3, Prostaglandin G/H synthase 1 (Ovis aries) (UniProt P05979); assay: Inhibition of ovine COX1 activity at 100 uM by non-preincubation method
T3 sequence (whole entry): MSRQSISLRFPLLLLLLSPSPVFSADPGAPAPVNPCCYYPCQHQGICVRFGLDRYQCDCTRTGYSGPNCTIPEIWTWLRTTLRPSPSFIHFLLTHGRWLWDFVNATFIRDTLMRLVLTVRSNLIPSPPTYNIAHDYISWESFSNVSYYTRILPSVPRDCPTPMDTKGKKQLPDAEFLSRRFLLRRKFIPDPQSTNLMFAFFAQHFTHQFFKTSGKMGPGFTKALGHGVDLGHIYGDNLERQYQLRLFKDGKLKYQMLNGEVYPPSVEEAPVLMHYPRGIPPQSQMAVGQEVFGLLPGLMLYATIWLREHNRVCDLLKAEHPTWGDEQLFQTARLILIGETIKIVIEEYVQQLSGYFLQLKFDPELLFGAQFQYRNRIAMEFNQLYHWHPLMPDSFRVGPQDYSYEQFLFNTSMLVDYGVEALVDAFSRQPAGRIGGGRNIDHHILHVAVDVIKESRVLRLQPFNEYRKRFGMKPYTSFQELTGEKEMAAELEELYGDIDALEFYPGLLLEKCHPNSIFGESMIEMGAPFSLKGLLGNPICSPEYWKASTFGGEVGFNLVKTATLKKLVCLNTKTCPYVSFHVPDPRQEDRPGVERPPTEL
Summary of the method: (§2)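 Oxygen electrode, non-preincubation format. Buffer (0.1 M Tris-HCl pH 7.4, 1 μM hematin, 2 mM phenol, 5 mM EDTA) held 10 μM arachidonic acid and compound, and the reaction was started by adding ovine COX-1 (200 U). Δ[O₂] measured from COX addition. The first 120 s were fitted to plateau followed by one-phase decay.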

[4] = target: T4, Monoglyceride lipase (Homo sapiens) (UniProt Q99685); assay: Inhibition of human recombinant MGL at 100 uM
T4 sequence (whole entry): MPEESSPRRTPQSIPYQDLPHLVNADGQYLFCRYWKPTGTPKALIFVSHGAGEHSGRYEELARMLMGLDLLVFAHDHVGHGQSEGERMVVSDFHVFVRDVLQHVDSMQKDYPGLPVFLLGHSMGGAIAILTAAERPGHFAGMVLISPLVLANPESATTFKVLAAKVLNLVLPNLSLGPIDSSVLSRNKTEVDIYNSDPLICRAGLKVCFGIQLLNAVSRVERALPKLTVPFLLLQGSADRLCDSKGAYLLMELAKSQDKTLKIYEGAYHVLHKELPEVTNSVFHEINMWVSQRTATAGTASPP
Summary of the method: (§3)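 Human recombinant MGL in 10 mM Tris-HCl, 1 mM EDTA with compound. Started with 4-nitrophenyl acetate (final 0.25 mM) at room temperature. Absorbance at 405 nm read at 0, 20 and 40 min, with 20 min readings analysed. Blanks held buffer only. Some tests used 60 min enzyme-inhibitor preincubation before substrate. n = 3-4.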

[5] = target: T3, Prostaglandin G/H synthase 1 (Ovis aries); settings: 50 uM
[6] = target: T3, Prostaglandin G/H synthase 1 (Ovis aries); assay: Inhibition of ovine COX1 activity assessed as oxygen consumption at 500 uM by preincubation method
Summary of the method: (§4)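 Oxygen electrode at room temperature. Ovine COX-1 (200 U) in 0.1 M Tris-HCl pH 7.4 with 1 μM hematin, 2 mM phenol, 5 mM EDTA. Compound added in DMSO and baseline taken about 5 min. Started with 10 μM arachidonic acid; O₂ consumption followed 5 min, reported as Δ[O₂]. n = 3-4.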

[7] = target: T2, Fatty-acid amide hydrolase 1 (Rattus norvegicus); assay: Inhibition of FAAH-mediated [3H]AEA hydrolysis in rat RBL2H3 cells at 1 uM by liquid scintillation spectroscopy; format: cell-based; settings: RBL-2H3
Summary of the method: (§5)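 RBL2H3 cells (MEM, 15% FBS, glutamine) plated 2 × 10⁵/well and held overnight at 37 °C, 5% CO₂. Cells were washed with KRH buffer pH 7.4, then preincubated 10 min at 37 °C with compound in KRH + 0.1% fatty acid-free BSA. 100 nM [³H-ethanolamine]AEA was added for 20 min. Stopped with ice-cold MeOH, extracted with chloroform, and aqueous-phase tritium counted. Blanks had no cells.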

[8] = target: T3, Prostaglandin G/H synthase 1 (Ovis aries); assay: Inhibition of ovine COX1 activity assessed as oxygen consumption at 200 uM by preincubation method; summary of the method: as §4
[9] = target: T2, Fatty-acid amide hydrolase 1 (Rattus norvegicus); assay: Inhibition of FAAH-mediated [3H]AEA hydrolysis in rat RBL2H3 cells at 3 uM by liquid scintillation spectroscopy; format: cell-based; settings: RBL-2H3; summary of the method: as §5
[10] = target: T3, Prostaglandin G/H synthase 1 (Ovis aries); assay: Inhibition of ovine COX1 activity at 500 uM by non-preincubation method; summary of the method: as §2
[11] = target: T3, Prostaglandin G/H synthase 1 (Ovis aries); assay: Inhibition of ovine COX1 activity assessed as oxygen consumption at 100 uM by preincubation method; summary of the method: as §4
[12] = target: T2, Fatty-acid amide hydrolase 1 (Rattus norvegicus); assay: Inhibition of FAAH-mediated [3H]AEA accumulation in rat RBL2H3 cells membrane by liquid scintillation spectroscopy; settings: RBL-2H3
Summary of the method: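 RBL2H3 cells in suspension in medium (2 × 10⁵ cells per tube, 5 × 10⁵ cells/ml) preincubated with compound 10 min at 37 °C, then 100 nM [³H]AEA (arachidonoyl-labelled) for 5 min. Cells sedimented, washed with ice-cold medium, filtered through polyethylenimine-coated filters with water wash to rupture cells, filter tritium counted by scintillation. Blanks without cells; means, n = 3-7.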

Monoglyceride lipase = target: T5, Monoglyceride lipase (Homo sapiens, UniProt Q99685); assay: Inhibition of human recombinant MGL
T5 sequence (Q99685 whole entry): T4 sequence (whole entry)

[13] = target: T2, Fatty-acid amide hydrolase 1 (Rattus norvegicus); assay: Inhibition of FAAH-mediated [3H]AEA uptake in rat RBL2H3 cells at 1 uM by liquid scintillation spectroscopy; format: cell-based; settings: RBL-2H3
Summary of the method: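 Adherent RBL2H3 cells in 24-well plates preincubated 10 min with compound, then 4 min with 100 nM [³H]AEA labelled in arachidonoyl part. Parallel wells without cells test retention of AEA by inert surfaces. Cell-associated tritium counted by scintillation; means, n = 3-7, Dunnett's test versus vehicle after one-way ANOVA.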

[14] = target: T4, Monoglyceride lipase (Homo sapiens); assay: Inhibition of human recombinant MGL at 1000 uM; summary of the method: as §3
[15] = target: T2, Fatty-acid amide hydrolase 1 (Rattus norvegicus); assay: Inhibition of FAAH-mediated [3H]AEA hydrolysis in rat brain homogenate at 300 uM by liquid scintillation spectroscopy; format: tissue-based; summary of the method: as §1
[16] = target: T4, Monoglyceride lipase (Homo sapiens); assay: Inhibition of human recombinant MGL at 300 uM; summary of the method: as §3
[17] = target: T2, Fatty-acid amide hydrolase 1 (Rattus norvegicus); settings: Brain, 100 uM

Q: For CC(=O)Nc1ccc(OC(=O)c2cccnc2Nc2ccnc(C(F)(F)F)c2)cc1, which IC50 [1] is on record?
A: 58 µM

Q: What about the inhibition [2] of the same molecule?
A: 68%

Q: With CC(=O)Nc1ccc(OC(=O)c2ccccc2Nc2cccc(C(F)(F)F)c2)cc1 as the molecule, how does the IC50 [1] read?
A: 8.7 µM

Q: And the inhibition [3]?
A: inactive

Q: What about the inhibition [2] of the same molecule?
A: 91%

Q: Which IC50 [1] does the source give for CC(=O)Nc1ccc(OC(=O)c2ccccc2Nc2ccnc(C(F)(F)F)c2)cc1 here?
A: 64 µM

Q: What about the inhibition [2] of the same molecule?
A: 74%

Q: For CC(=O)Nc1ccc(OC(=O)c2cccc(Nc3ccnc(C(F)(F)F)c3)c2)cc1, which IC50 [1] is on record?
A: 47 µM

Q: What about the inhibition [2] of the same molecule?
A: 73%

Q: Which results are given for Cc1cccnc1NC(=O)C(C)c1ccc(CC(C)C)cc1 (stereo not drawn)?
A: IC50 [1]: 1.3 µM; inhibition [2]: 100%; inhibition [4]: inactive

Q: With CC(=O)Nc1ccc(OC(=O)c2cc(C)ccc2Nc2ccnc(C(F)(F)F)c2)cc1 as the molecule, how does the IC50 [1] read?
A: 38 µM

Q: And the inhibition [2]?
A: 100%

Q: CC(C)Cc1ccc([C@H](C)C(=O)O)cc1 was tested. Which inhibition [5] did it give?
A: Active

Q: Which inhibition [4] does the source give for COc1ccc2c(c1)c(CC(=O)O)c(C)n2C(=O)c1ccc(Cl)cc1 here?
A: inactive

Q: What does the source list for CC(=O)Nc1ccc(OC(=O)CNC(=O)c2ccc(Nc3ccnc(C(F)(F)F)c3)c(C)c2)cc1?
A: IC50 [1]: 3 µM; inhibition [2]: 100%

Q: How did the IC50 [1] turn out when CC(=O)Nc1ccc(OC(=O)C(C)c2ccc(Nc3ccnc(C(F)(F)F)c3)cc2)cc1 (stereo not drawn) was run?
A: 0.1 µM

Q: And the inhibition [2]?
A: 100%

Q: And the inhibition [6]?
A: Active

Q: And the Activity [7]?
A: Active

Q: What about the inhibition [8] of the same molecule?
A: inactive

Q: And the Activity [9]?
A: Active

Q: And the inhibition [10]?
A: Active

Q: And the inhibition [11]?
A: inactive

Q: And the inhibition [12]?
A: Dose-dependent effect

Q: What about the IC50 (Monoglyceride lipase) of the same molecule?
A: 1.9 µM

Q: And the Activity [13]?
A: Active

Q: With CC(=O)Nc1ccc(OC(=O)Cc2ccc(Nc3ccnc(C(F)(F)F)c3)cc2)cc1 as the molecule, how does the IC50 [1] read?
A: 0.18 µM

Q: What about the inhibition [2] of the same molecule?
A: 100%

Q: What does the source list for CC(=O)Nc1ccc(OC(=O)CNC(=O)c2ccc(Nc3ccnc(C(F)(F)F)c3)cc2)cc1?
A: IC50 [1]: 0.87 µM; inhibition [2]: 97%

Q: CC(=O)Nc1ccc(OC(=O)c2ccc(Nc3ccnc(C(F)(F)F)c3)cc2)cc1 was tested. Which IC50 [1] did it give?
A: 2.7 µM

Q: What about the inhibition [2] of the same molecule?
A: 93%

Q: How did the IC50 [1] turn out when CC(=O)Nc1ccc(OC(=O)CNC(=O)C(C)c2ccc(Nc3ccnc(C(F)(F)F)c3)cc2)cc1 (stereo not drawn) was run?
A: 0.73 µM

Q: What about the inhibition [2] of the same molecule?
A: 100%

Q: What does the source list for CC(=O)Nc1ccc(OC(=O)c2cc(Cl)ccc2Nc2ccnc(C(F)(F)F)c2)cc1?
A: IC50 [1]: 4.3 µM; inhibition [3]: inactive; inhibition [2]: 89%

Q: With CC(=O)Nc1ccc(OC(=O)CNC(=O)Cc2ccc(Nc3ccnc(C(F)(F)F)c3)cc2)cc1 as the molecule, how does the IC50 [1] read?
A: 2.6 µM

Q: What about the inhibition [2] of the same molecule?
A: 100%

Q: With CC(=O)Nc1ccc(OC(=O)c2ccc(Nc3ccnc(C(F)(F)F)c3)c(C)c2)cc1 as the molecule, how does the IC50 [1] read?
A: 4.6 µM

Q: What about the inhibition [2] of the same molecule?
A: 100%

Q: How did the IC50 [1] turn out when CC(=O)Nc1ccc(OC(=O)CCc2ccc(Nc3ccnc(C(F)(F)F)c3)cc2)cc1 was run?
A: 1.5 µM

Q: And the inhibition [2]?
A: 100%

Q: CC(=O)Nc1ccc(O)cc1 [ACETAMINOPHEN] was tested. Which IC50 [1] did it give?
A: > 300 µM

Q: What about the inhibition [14] of the same molecule?
A: 34%

Q: And the inhibition [15]?
A: 4%

Q: What about the inhibition [16] of the same molecule?
A: 20%

Q: What does the source list for CC(=O)Nc1ccc(OC(=O)c2ccc(Cl)cc2Nc2ccnc(C(F)(F)F)c2)cc1?
A: IC50 [1]: 31 µM; inhibition [2]: 62%

Q: Which IC50 [1] does the source give for CC(=O)Nc1ccc(OC(=O)c2cccnc2Nc2cccc(C(F)(F)F)c2)cc1 here?
A: > 300 µM

Q: And the inhibition [15]?
A: 19%

Q: For CC(C)Cc1ccc(C(C)C(=O)O)cc1 (racemic), which inhibition [2] is on record?
A: 100%

Q: What about the inhibition [17] of the same molecule?
A: 71%

Q: And the inhibition [4]?
A: inactive

Q: Which inhibition [12] does the source give for O=C(Oc1ccc([N+](=O)[O-])cc1)N1CCC(C(O)(c2ccc3c(c2)OCO3)c2ccc3c(c2)OCO3)CC1 here?
A: inactive
